Measured values: ChEMBL document CHEMBL1134049, “Antimitotic and cell growth inhibitory properties of combretastatin A-4-like ethers” (Bioorg Med Chem Lett, 2001)
Each block holds one compound with its values, some of them ahead of it.

Tests used:
L1210 = test: Concentration required for 50% inhibition of L1210 murine leukemia cell growth in MTT assay; assay type: functional, cell-based; conditions: Mus musculus
P388 = test: Concentration required for 50% inhibition of P388 murine leukemia cell growth in MTT assay; assay type: functional, cell-based; conditions: Mus musculus
K562 [1] = test: Concentration required for 50% inhibition of K562 human chronic myelogenous leukemia cell growth in MTT assay; assay type: functional, cell-based
Summary of the method: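 K562 cells grown at 37 °C with compound for 5 days; growth read by MTT assay; IC50 taken as concentration giving 50% decrease in cell growth.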

K562 [2] = test: Effect upon G2 M phase of cell cycle relative to untreated control; assay type: functional, Homo sapiens; parameters: unit not given here
Tubulin [3] = target: T1, Tubulin (Sus scrofa, UniProt P02554+P02550); test: Concentration required to cause 50% decrease in the binding of [3H]colchicine from purified porcine tubulin.; assay type: protein assay
Tubulin [4] = target: T1, Tubulin; test: Effect on tubulin binding and the concentration required to cause 50% decrease in tubulin assembly at 350 nm.; assay type: protein assay
Summary of the method: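 Tubulin assembly followed by increase in turbidity at 350 nm; IC50 is the concentration causing 50% decrease in assembly.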

K562 [5] = test: Effect upon G0-G1 phase of cell cycle relative to untreated control; assay type: functional, Homo sapiens; parameters: unit not given here
K562 [6] = test: Effect upon S phase of cell cycle relative to untreated control; assay type: functional, Homo sapiens; parameters: unit not given here

SMILES: COc1ccc(-c2cc(OC)c(OC)c(OC)c2)cc1O
IC50 (L1210): > 50000 nM

SMILES: COc1ccc(CCc2cc(OC)c(OC)c(OC)c2)cc1O
IC50 (P388): 110 nM

SMILES: COc1ccc(Nc2cc(OC)c(OC)c(OC)c2)cc1
IC50 (K562 [1]): 3000 nM

SMILES: COc1ccc(C(O)Cc2cc(OC)c(OC)c(OC)c2)cc1O (centres undefined)
IC50 (P388): 33000 nM

SMILES: COc1ccc(Oc2ccc(C)c(C)c2)cc1
IC50 (K562 [1]): 24000 nM

SMILES: COc1ccc(Nc2cc(OC)c(OC)c(OC)c2)cc1O
Activity (K562 [2]): 87.2
IC50 (Tubulin [3]): 298000 nM
IC50 (Tubulin [4]): > 100000 nM
Activity (K562 [5]): 3.4
IC50 (K562 [1]): 2600 nM
Activity (K562 [6]): 9.4

SMILES: COc1ccc(Oc2cc(OC)c(OC)c(OC)c2)cc1OCc1ccccc1
IC50 (K562 [1]): 51000 nM

SMILES: COc1ccc(CC(O)c2cc(OC)c(OC)c(OC)c2)cc1O (centres undefined)
IC50 (P388): 33 nM

SMILES: COc1ccc([C@@H](O)[C@H](O)c2cc(OC)c(OC)c(OC)c2)cc1O
IC50 (P388): 19000 nM

SMILES: COc1ccc(Oc2cc(OC)c(OC)c(OC)c2)cc1
IC50 (K562 [1]): 380 nM

SMILES: COc1ccc(C#Cc2cc(OC)c(OC)c(OC)c2)cc1O
IC50 (K562 [1]): 21000 nM

SMILES: COc1ccc([C@H](O)[C@@H](O)c2cc(OC)c(OC)c(OC)c2)cc1O
IC50 (P388): 2000 nM

SMILES: COc1ccc(Nc2cc(OC)c(OC)c(OC)c2)cc1OCc1ccccc1
IC50 (K562 [1]): 15000 nM

SMILES: COc1ccc(/C=C\c2cc(OC)c(OC)c(OC)c2)cc1O [COMBRETASTATIN A4]
IC50 (P388): 160 nM

SMILES: COc1ccc(/C=C/c2cc(OC)c(OC)c(OC)c2)cc1O [E-COMBRETASTATIN A-4]
IC50 (P388): 2.6 nM

SMILES: COc1ccc(C(=O)c2cc(OC)c(OC)c(OC)c2)cc1O [PHENSTATIN]
IC50 (P388): 10 nM

Now from value to compound, other results behind:

IC50 (Tubulin [3]): 226000 nM
IC50 (Tubulin [4]): 22500 nM
IC50 (K562 [1]): 120 nM
SMILES: COc1ccc(OCc2cc(OC)c(OC)c(OC)c2)cc1O
Activity (K562 [2]): 78.3
Activity (K562 [5]): 3.8
Activity (K562 [6]): 17.9

IC50 (Tubulin [3]): 4000 nM
IC50 (Tubulin [4]): 600 nM
IC50 (K562 [1]): 170 nM
SMILES: COc1ccc(OCc2cc(OC)c(OC)c(OC)c2)cc1C=O
Activity (K562 [2]): 57.8
Activity (K562 [5]): 9.1
Activity (K562 [6]): 33.1

IC50 (K562 [1]): 2500 nM
SMILES: COc1ccc(COc2cc(OC)c(OC)c(OC)c2)cc1OCC=O

IC50 (K562 [1]): 30000 nM
SMILES: C=CCOc1cc(COc2cc(OC)c(OC)c(OC)c2)ccc1OC

IC50 (K562 [1]): 60000 nM
SMILES: COc1ccc(OCc2cc(OC)c(OC)c(OC)c2)cc1CO

IC50 (Tubulin [3]): 36000 nM
IC50 (Tubulin [4]): 6600 nM
IC50 (K562 [1]): 20 nM
SMILES: COc1ccc(COc2cc(OC)c(OC)c(OC)c2)cc1O
Activity (K562 [2]): 82.5
Activity (K562 [5]): 3.5
Activity (K562 [6]): 14

IC50 (Tubulin [3]): 36000 nM
IC50 (Tubulin [4]): 16300 nM
IC50 (K562 [1]): 50 nM
SMILES: COc1ccc(Oc2cc(OC)c(OC)c(OC)c2)cc1O
Activity (K562 [2]): 73.4
Activity (K562 [5]): 4.3
Activity (K562 [6]): 22.3

IC50 (K562 [1]): 90000 nM
SMILES: COc1ccc(COc2cc(OC)c(OC)c(OC)c2)cc1OCC(O)CO (centres undefined)
